The values that follow come from ChEMBL document CHEMBL4219039, “Group-Based Optimization of Potent and Cell-Active Inhibitors of the von Hippel-Lindau (VHL) E3 Ubiquitin Ligase: Structure-Activity Relationships Leading to the Chemical Probe …” (J Med Chem, 2018).

In data set [1] the target is T1, Von Hippel-Lindau disease tumor suppressor/Elongin B/Elongin C (Homo sapiens) (UniProt P40337+Q15370+Q15369). Kind of data set: Inhibition of VBC in human HeLa cells expressing HRE-luciferase reporter gene assessed as reduction in HIF transcriptional activity at 1 to 250 uM after 24 hrs by luciferase reporter gene assay. It counts as cell-based. (In a reporter assay the amount or activity of a reporter protein is the signal.)

Data set [2] concerns the target T1, Von Hippel-Lindau disease tumor suppressor/Elongin B/Elongin C (Homo sapiens). As to the kind of experiment: Inhibition of VBC in human HeLa cells assessed as HIF-1alpha stabilization by measuring HIF-1alpha protein levels at 50 uM after 2 hrs by Western blot analysis. The format is cell-based. Set-up: scale not given: the % may be the effect or the level left. The gist of the method:
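HeLa (ATCC) grown in DMEM with 10% FBS, L-glutamine and penicillin/streptomycin at 37 °C; mycoplasma-tested. Treated 2 h in fresh medium, 1% DMSO as vehicle control. Lysed in RIPA buffer with protease inhibitors, SDS-PAGE, nitrocellulose blot. Anti-HIF-1α probed with β-actin as loading control, IRDye 800CW secondary for detection. Levels normalized to a reference VHL inhibitor.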
(A western blot detects proteins with antibodies after separation by electrophoresis.)

For data set [3], the system named is HeLa. Kind of data set: Antiproliferative activity against human HeLa cells assessed as reduction in cell proliferation at 150 uM incubated for 24 to 72 hrs by haemocytometry. It counts as cell-based.
Data set [4] deals with HeLa. Kind of data set: Antiproliferative activity against human HeLa cells assessed as reduction in colony formation at 150 uM incubated for 24 hrs by crystal violet staining based assay. It counts as cell-based. The gist of the method: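 HeLa cells, 500–2000 per well, seeded one day before exposure to 150 μM compound; 1% DMSO as vehicle control. Medium replaced after 24 h treatment, then grown a further week. Stained with 0.005% crystal violet in 25% methanol for 10 min at room temperature. Colonies counted on scanned plates.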

The nature of data set [5]: Passive permeability of the compound in pH 7.4 PBS at 10 uM after 5 hrs by UPLC-MS/MS method based PAMPA. It counts as ADME. As to conditions: pH 7.4, 5 h. The gist of the method: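 Precoated PAMPA plate with lipid–oil–lipid trilayer filter. Compound at 10 μM in PBS pH 7.4 (≤5% DMSO) in the donor well, PBS in the acceptor well. Held 5 h at room temperature; both compartments quantified by UPLC-MS/MS. Pe calculated from peak areas; data accepted only if recovery exceeded 70%. Propranolol as control.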

Data set [6] in a line: Chromatographic hydrophobicity index, log D of the compound at pH 7.4 by HPLC analysis. It counts as physicochemical. As to conditions: buffer. The gist of the method:
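DMSO stocks (10 mM) diluted to 0.25 mM in 50:50 acetonitrile:water. Run on C18 HPLC at 20 °C, 1 mL/min. Mobile phase 10 mM ammonium acetate pH 7.4 with an acetonitrile gradient. Retention times calibrated against a standard mix of eleven reference compounds, then converted to CHIlogD.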

For data set [7], the target named is T1, Von Hippel-Lindau disease tumor suppressor/Elongin B/Elongin C (Homo sapiens). As to the kind of experiment: Binding affinity to VBC (unknown origin) assessed as association rate constant at 50 uM after 60 secs at 10 degC by surface plasmon resonance assay. It counts as protein-complex assay. The gist of the method:
(§1)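 SPR on a Biacore T100 at 10 and 20 °C against VBC complex. Ligand stock 50 μM in DMSO, 2-fold serial dilutions in SPR buffer (20 mM HEPES, 150 mM NaCl, 1 mM DTT, 0.005% Tween P20, pH 7.0). Kd taken as koff/kon.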

The target is the same in data set [8]. As to the kind of experiment: Binding affinity to VBC (unknown origin) assessed as dissociation rate constant at 50 uM after 160 secs at 10 degC by surface plasmon resonance assay. The format is protein-complex assay. The gist of the method: as §1
The nature of data set [9]: Half life in plasma (unknown origin) at pH 7.4 at 50 uM up to 180 mins by UPLC-MS/MS analysis. The format is ADME, cell-free. The gist of the method:
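Compound at 50 μM incubated at 37 °C in prewarmed plasma buffered to pH 7.4 (70:30 plasma to buffer). Aliquots were taken at 0, 30, 60, 120 and 180 min and quenched in acetonitrile with donepezil internal standard. Samples were centrifuged and analysed by UPLC-MS/MS. The rate constant was fitted as exponential decay of the compound/internal standard peak-area ratio.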

Data set [10] can be described thus: Intrinsic clearance in CD1 mouse liver microsomes at 0.5 uM up to 30 mins by UPLC-MS/MS analysis. The format is ADME, microsome. As to conditions: 0.5 h. The gist of the method: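 Compound at 0.5 μM with female CD1 mouse liver microsomes (0.5 mg/mL) in 50 mM potassium phosphate pH 7.4, started with excess NADPH. Samples quenched in acetonitrile at 0, 3, 6, 9, 15 and 30 min; UPLC-MS/MS against internal standard. Decay rate constant converted to CLi assuming 52.5 mg microsomal protein/g liver. Verapamil as assay control.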
A general note: Liver microsomes are a subcellular fraction often used to study metabolism.

For data set [11], the target named is T1, Von Hippel-Lindau disease tumor suppressor/Elongin B/Elongin C (Homo sapiens). Kind of data set: Binding affinity to VBC (unknown origin) assessed as dissociation rate constant at 50 uM after 160 secs at 20 degC by surface plasmon resonance assay. It counts as protein-complex assay. The gist of the method:
as §1

The target is the same in data set [12].
The target is the same in data set [13]. This is another data set of the same source.

Activity calls are given as the source filed them.

T1 sequence (P40337 whole entry, looked up): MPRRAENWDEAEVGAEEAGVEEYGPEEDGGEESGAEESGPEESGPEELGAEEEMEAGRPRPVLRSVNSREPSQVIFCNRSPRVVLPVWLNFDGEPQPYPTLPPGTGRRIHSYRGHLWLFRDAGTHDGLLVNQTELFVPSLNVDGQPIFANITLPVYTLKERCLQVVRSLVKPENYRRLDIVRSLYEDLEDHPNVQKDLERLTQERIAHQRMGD
T1 sequence (Q15369 whole entry, looked up): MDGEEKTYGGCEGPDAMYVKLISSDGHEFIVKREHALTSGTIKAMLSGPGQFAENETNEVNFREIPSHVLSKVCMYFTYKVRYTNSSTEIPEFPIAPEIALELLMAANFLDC
T1 sequence (Q15370 whole entry, looked up): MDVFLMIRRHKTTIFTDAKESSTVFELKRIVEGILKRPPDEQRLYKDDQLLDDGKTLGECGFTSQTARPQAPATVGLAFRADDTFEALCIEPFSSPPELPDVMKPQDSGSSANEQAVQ

The term chromatographic logD denotes lipophilicity estimated from chromatographic retention. The term half-life denotes the time needed for the level to fall by half in the phase considered. With `Cc1ncsc1-c1ccc(CNC(=O)[C@@H]2C[C@@H](O)CN2C(=O)[C@@H](NC(=O)C2(F)CC2)C(C)(C)C)cc1`, the inhibition result in data set [1] is “Active”. Moreover, the results for the Activity in data set [2], in data set [3] and in data set [4] were 175%, “Toxic” and “Toxic”, respectively. In data set [5], this compound had a permeability of 2.71 ×10⁻⁶ cm/s. In [6], this compound gave a chromatographic logD of 1.63. Also, the results for the K in data set [7], in [8] and in data set [11] were 2.4 ×10⁶ /M/s, 0.058 s⁻¹ and 0.098 s⁻¹, respectively. Further, in [9], the half-life at 50 µM is above 3 h. Also, in data set [10], the “intrinsic clearance (CLint)” value was 2.9 mL/min/g. The T1/2 was found to be 11.9 s in data set [12] and 7.07 s in [13].
